Experimental data: publication PMC4833523 (Bioorganic & medicinal chemistry letters, 2016)

Legend:
[1] = Rat IV PBL; assay type: in vivo; conditions: compared to 4
[2] = Rat microsomal intrinsic clearance / predicted hepatic clearance; assay type: in vitro ADME; conditions: predicted hepatic clearance from rat microsomal intrinsic clearance
[3] = Rat brain homogenate binding; assay type: in vitro ADME; conditions: compared to 4
[4] = Human microsomal intrinsic clearance / predicted hepatic clearance; assay type: in vitro ADME; conditions: compared to 4
[5] = biological target: human mGlu1 (Homo sapiens, UniProt Q13255); test: Calcium mobilization mGlu1 PAM assay; assay type: cell-based
Sequence of human mGlu1 (Q13255 19-1194): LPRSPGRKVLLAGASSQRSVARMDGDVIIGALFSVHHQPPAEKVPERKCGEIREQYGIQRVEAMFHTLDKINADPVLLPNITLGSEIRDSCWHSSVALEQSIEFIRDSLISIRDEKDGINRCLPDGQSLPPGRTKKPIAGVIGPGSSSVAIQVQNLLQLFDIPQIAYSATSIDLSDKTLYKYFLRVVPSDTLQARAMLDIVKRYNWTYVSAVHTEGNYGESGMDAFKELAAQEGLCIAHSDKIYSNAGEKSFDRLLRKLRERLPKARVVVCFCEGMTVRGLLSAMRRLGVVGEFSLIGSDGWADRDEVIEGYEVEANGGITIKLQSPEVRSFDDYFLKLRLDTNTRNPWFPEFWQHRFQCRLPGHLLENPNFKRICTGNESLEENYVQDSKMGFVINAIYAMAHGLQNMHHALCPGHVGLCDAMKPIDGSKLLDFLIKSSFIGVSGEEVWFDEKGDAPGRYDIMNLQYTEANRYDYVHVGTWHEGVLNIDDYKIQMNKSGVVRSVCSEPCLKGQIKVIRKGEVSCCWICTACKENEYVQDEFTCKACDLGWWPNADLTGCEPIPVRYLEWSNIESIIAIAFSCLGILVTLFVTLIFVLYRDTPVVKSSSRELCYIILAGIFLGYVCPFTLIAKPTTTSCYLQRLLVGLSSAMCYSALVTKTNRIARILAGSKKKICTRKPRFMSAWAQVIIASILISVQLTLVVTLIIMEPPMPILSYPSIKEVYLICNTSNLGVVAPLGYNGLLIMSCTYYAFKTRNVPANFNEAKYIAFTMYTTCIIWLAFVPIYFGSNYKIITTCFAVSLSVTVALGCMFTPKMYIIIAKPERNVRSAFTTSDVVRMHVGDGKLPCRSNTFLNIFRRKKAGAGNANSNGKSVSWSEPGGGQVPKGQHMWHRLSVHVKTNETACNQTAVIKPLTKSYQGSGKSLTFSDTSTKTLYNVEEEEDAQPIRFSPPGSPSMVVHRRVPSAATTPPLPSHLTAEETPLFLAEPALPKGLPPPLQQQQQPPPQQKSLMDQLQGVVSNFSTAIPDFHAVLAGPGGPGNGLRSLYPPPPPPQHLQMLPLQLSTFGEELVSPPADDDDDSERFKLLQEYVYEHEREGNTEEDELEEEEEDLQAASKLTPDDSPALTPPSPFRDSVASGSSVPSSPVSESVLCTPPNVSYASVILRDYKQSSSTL
Summary of the method: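 Calcium mobilization read-out on human mGlu1. Test compounds were first triaged in a 10 μM single-point screen with an EC20 concentration of glutamate. Those selected then got full concentration-response curves. Values are the average of three independent experiments, each run in triplicate.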

For CC(C)c1csc(NC(=O)C2c3ccccc3Oc3ccccc32)n1 [9b], the “fold improvement in Kp (CNS exposure) over 4” value [1] was ~ 3 fold and the “Rat CLhep” value [2] was 64 mL/min/kg.

For N#Cc1csc(NC(=O)C2c3ccccc3Oc3ccccc32)n1 [9a], the “enhancement of free drug in brain” value [3] was over 10 fold, the “reduction of human microsomal intrinsic clearance” value [4] was ~ 50% and the “fold improvement in Kp (CNS exposure) over 4” value [1] was ~ 4 fold. For the same molecule, the “Rat CLhep” value [2] was 62.2 mL/min/kg.

In the case of Cc1nc(NC(=O)C2c3ccccc3Oc3ccccc32)sc1C [9g], the “mGlu1 PAM activity in words” value [5] was “weak PAM activity”.

With O=C(Nc1nc2ccccc2s1)C1c2ccccc2Oc2ccccc21 [9f] the “fold increase in potency on replacing thiazole 9e” value ([5]; 9f versus 9e) was about 3 fold.

In the case of O=C(Nc1ccccn1)C1c2ccccc2Oc2ccccc21 [9h], the “mGlu1 PAM activity in words” value [5] was “moderate activity”.
